Series [1] relates to CYP3A4 (Homo sapiens). The series is described as follows: Ratio of Vmax to Km for human recombinant CYP3A4 assessed as ((3R,4S,5S,6R)-5-methoxy-4-((2R,3R)-2-methyl-3-(3-methylbut-2-en-1-yl)oxiran-2-yl)-1-oxaspiro[2.5]octan-6-yl ((R)-1-amino-3-hydroxy-3-methyl-1-oxobutan-2-yl)carbamate) formation. The note with it: recombinant enzyme.
In series [2] the test system is CYP3A4 (Homo sapiens). In words: Activity of human recombinant CYP3A4 assessed as ((3R,4S,5S,6R)-4-((2R,3R)-3-(((R)-3,3-dimethyloxiran-2-yl)methyl)-2-methyloxiran-2-yl)-5-methoxy-1-oxaspiro[2.5]octan-6-yl ((R)-1-amino-3-methyl-1-oxobutan-2-yl)carbamate) formation per pmol of enzyme.
Series [3] deals with CYP3A4 (Homo sapiens). In words: Ratio of Vmax to Km for human recombinant CYP3A4 assessed as ((3R,4S,5S,6R)-4-((2R,3R)-3-(((S)-3,3-dimethyloxiran-2-yl)methyl)-2-methyloxiran-2-yl)-5-methoxy-1-oxaspiro[2.5]octan-6-yl ((R)-1-amino-3-methyl-1-oxobutan-2-yl)carbamate) formation. The note with it: recombinant enzyme.
Series [4] relates to Liver microsome. In words: Metabolic stability in dog liver microsomes assessed as retention time of ((3R,4S,5S,6R)-4-((2R,3R)-3-(((R)-3,3-dimethyloxiran-2-yl)methyl)-2-methyloxiran-2-yl)-5-methoxy-1-oxaspiro[2.5]octan-6-yl ((R)-1-amino-3-methyl-1-oxobutan-2-yl)carbamate) at 5 mM by LC/MS analysis. The series is classed as ADME, Canis lupus familiaris. The note with it: 5000 µM.

The subject of series [5] is Rattus norvegicus. The series is described as follows: Inhibition of MetAP2 level in Sprague-Dawley rat lymph nodes assessed as free enzyme level at 3 mg/kg, po by ELISA. The series is classed as functional, organism-based. Also noted: dose 3 mg/kg. In short, it runs like this: (§1)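 Male Sprague-Dawley rats (200-225 g, n=3 per group) were dosed once IV at 0.3 mg/kg or PO at 0.3 or 3.0 mg/kg, in 11% HPCD in water. Blood, liver, lung, thymus and pooled non-mesenteric lymph nodes were taken at ~24 h and lysed or homogenized with NP-40. Free MetAP2 was measured by ELISA and expressed as % of vehicle.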

The subject of series [6] is Liver microsome. The series is described as follows: Metabolic stability in rat liver microsomes assessed as retention time of ((3R,4S,5S,6R)-4-((2R,3R)-3-(((R)-3,3-dimethyloxiran-2-yl)methyl)-2-methyloxiran-2-yl)-5-methoxy-1-oxaspiro[2.5]octan-6-yl ((R)-1-amino-3-methyl-1-oxobutan-2-yl)carbamate) at 5 mM by LC/MS analysis. The series is classed as ADME. Conditions: 5000 µM. An outline of the steps: (§2)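 Liver microsomes (pooled male/female) in 100 mM KPO4 pH 7.4 with PPI-2458 (5 mM stock), pre-incubated 5 min at 37°C, then 10 mM NADPH added; 20 min at 37°C with shaking. Time-zero and no-NADPH controls. Quenched with CH3CN; supernatant dried and redissolved in water. Analysed by LC-MS, ESI+ full scan 300–800 amu, C18 column, 10→50% B gradient.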

The nature of series [7]: Metabolic stability in monkey liver microsomes assessed as retention time of ((3R,4S,5S,6R)-5-methoxy-4-((2R,3R)-2-methyl-3-(3-methylbut-2-en-1-yl)oxiran-2-yl)-1-oxaspiro[2.5]octan-6-yl ((R)-1-amino-3-hydroxy-3-methyl-1-oxobutan-2-yl)carbamate) at 5 mM by LC/MS analysis. The series is classed as ADME, Macaca mulatta. The note with it: rhesus monkey, 5000 µM. In short, it runs like this: as §2

Series [8] relates to CYP3A4 (Homo sapiens). In words: Activity of human recombinant CYP3A4 assessed as ((3R,4S,5S,6R)-5-methoxy-4-((2R,3R)-2-methyl-3-(3-methylbut-2-en-1-yl)oxiran-2-yl)-1-oxaspiro[2.5]octan-6-yl ((R)-1-amino-3-hydroxy-3-methyl-1-oxobutan-2-yl)carbamate) formation per pmol of enzyme.
The next series has as its system Liver. The series is described as follows: Metabolic stability in rat liver S9 fraction assessed as retention time of glutathione conjugate at 5 mM by LC/MS analysis. The series is classed as ADME, subcellular. The note with it: s9, 5000 µM.
The subject of series [9] is Rattus norvegicus. The series is described as follows: Inhibition of MetAP2 level in Sprague-Dawley rat whole blood assessed as free enzyme level at 0.3 mg/kg, iv by ELISA. The series is classed as functional, organism-based. Also noted: dose 0.3 mg/kg. An outline of the steps:
as §1

The test system of series [10] is Rattus norvegicus. In words: Inhibition of MetAP2 level in Sprague-Dawley rat thymus assessed as free enzyme level at 0.3 mg/kg, iv by ELISA. The series is classed as functional, organism-based. Also noted: dose 0.3 mg/kg. In short, it runs like this: as §1
In series [11] the test system is CYP3A5 (Homo sapiens). In words: Activity of human recombinant CYP3A5 assessed as ((3R,4S,5S,6R)-4-((2R,3R)-3-(((R)-3,3-dimethyloxiran-2-yl)methyl)-2-methyloxiran-2-yl)-5-methoxy-1-oxaspiro[2.5]octan-6-yl ((R)-1-amino-3-methyl-1-oxobutan-2-yl)carbamate) formation per pmol of enzyme.
In series [12] the test system is CYP3A5 (Homo sapiens). In words: Ratio of Vmax to Km for human recombinant CYP3A5 assessed as ((3R,4S,5S,6R)-4-((2R,3R)-3-(((S)-3,3-dimethyloxiran-2-yl)methyl)-2-methyloxiran-2-yl)-5-methoxy-1-oxaspiro[2.5]octan-6-yl ((R)-1-amino-3-methyl-1-oxobutan-2-yl)carbamate) formation. The note with it: recombinant enzyme.
Series [13] relates to Rattus norvegicus. In words: Inhibition of MetAP2 level in Sprague-Dawley rat liver assessed as free enzyme level at 3 mg/kg, po by ELISA. Also noted: dose 3 mg/kg. The series is classed as functional, organism-based. In short, it runs like this: as §1
Series [14] deals with CYP3A5 (Homo sapiens). In words: Activity of human recombinant CYP3A5 assessed as ((3R,4S,5S,6R)-4-((2R,3R)-3-(((R)-3,3-dimethyloxiran-2-yl)methyl)-2-methyloxiran-2-yl)-5-methoxy-1-oxaspiro[2.5]octan-6-yl ((R)-1-amino-3-methyl-1-oxobutan-2-yl)carbamate) formation. Conditions: recombinant enzyme.
Series [15] relates to Rattus norvegicus. In words: Inhibition of MetAP2 level in Sprague-Dawley rat lymph nodes assessed as free enzyme level at 0.3 mg/kg, iv by ELISA. Also noted: dose 0.3 mg/kg. The series is classed as functional, organism-based. In short, it runs like this: as §1
In series [16] the test system is Rattus norvegicus. In words: Inhibition of MetAP2 level in Sprague-Dawley rat lung assessed as free enzyme level at 0.3 mg/kg, po by ELISA. The series is classed as functional, organism-based. Also noted: dose 0.3 mg/kg. In short, it runs like this: as §1
For series [17], the system named is CYP3A4 (Homo sapiens). The series is described as follows: Activity of human recombinant CYP3A4 assessed as ((3R,4S,5S,6R)-5-methoxy-4-((2R,3R)-2-methyl-3-(3-methylbut-2-en-1-yl)oxiran-2-yl)-1-oxaspiro[2.5]octan-6-yl ((R)-1-amino-3-hydroxy-3-methyl-1-oxobutan-2-yl)carbamate) formation. Conditions: recombinant enzyme.
The subject of series [18] is Liver microsome. The series is described as follows: Metabolic stability in dog liver microsomes assessed as retention time of ((3R,4S,5S,6R)-5-methoxy-4-((2R,3R)-2-methyl-3-(3-methylbut-2-en-1-yl)oxiran-2-yl)-1-oxaspiro[2.5]octan-6-yl ((R)-1-amino-3-hydroxy-3-methyl-1-oxobutan-2-yl)carbamate) at 5 mM by LC/MS analysis. The series is classed as ADME, Canis lupus familiaris. Conditions: 5000 µM.

The test system of series [19] is Liver microsome. In words: Metabolic stability in dog liver microsomes assessed as retention time of ((3R,4S,5S,6R)-4-((2R,3R)-3-(((S)-3,3-dimethyloxiran-2-yl)methyl)-2-methyloxiran-2-yl)-5-methoxy-1-oxaspiro[2.5]octan-6-yl ((R)-1-amino-3-methyl-1-oxobutan-2-yl)carbamate) at 5 mM by LC/MS analysis. Conditions: 5000 µM. The series is classed as ADME, Canis lupus familiaris.

Active and inactive are the calls of the source. The rule behind the calls is not given here.

`CO[C@@H]1[C@H](OC(=O)N[C@@H](C(N)=O)C(C)C)CC[C@]2(CO2)[C@H]1[C@@]1(C)O[C@@H]1CC=C(C)C` [PPI-2458]: the results for the Vmax/Km in the series on CYP3A4 (Homo sapiens) [1], in the series with CYP3A4 (Homo sapiens) [3] and with CYP3A5 (Homo sapiens) [12] were 0.019 µL/min, 0.19 µL/min and 0.09 µL/min, respectively. For the same compound, the Vmax in the series on CYP3A4 (Homo sapiens) [2] is 2.7 pmol/min; in the series with CYP3A4 (Homo sapiens) [8] it was 0.51 pmol/min; with CYP3A5 (Homo sapiens) [11] it was 2.86 pmol/min. Also, the Drug metabolism result (in the series with Liver microsome [4]; in the series with Liver microsome [6]; in series [7]; in the series with Liver microsome [18]; in the series on Liver microsome [19]) was “metabolite_detected” throughout. Moreover, the inhibition entry with Rattus norvegicus [5], with Rattus norvegicus [9], with Rattus norvegicus [10], with Rattus norvegicus [13], in the series on Rattus norvegicus [15] and in the series on Rattus norvegicus [16] was “Active” each time. Besides, the Retention_time in the series with Liver was determined as 20.8 min. The Km with CYP3A5 (Homo sapiens) [14] was determined as 17 µM; with CYP3A4 (Homo sapiens) [17], 27 µM.
